The target of series [1] is T1, Amine oxidase [flavin-containing] A (Homo sapiens, UniProt P21397).
T1 sequence (P21397 whole entry): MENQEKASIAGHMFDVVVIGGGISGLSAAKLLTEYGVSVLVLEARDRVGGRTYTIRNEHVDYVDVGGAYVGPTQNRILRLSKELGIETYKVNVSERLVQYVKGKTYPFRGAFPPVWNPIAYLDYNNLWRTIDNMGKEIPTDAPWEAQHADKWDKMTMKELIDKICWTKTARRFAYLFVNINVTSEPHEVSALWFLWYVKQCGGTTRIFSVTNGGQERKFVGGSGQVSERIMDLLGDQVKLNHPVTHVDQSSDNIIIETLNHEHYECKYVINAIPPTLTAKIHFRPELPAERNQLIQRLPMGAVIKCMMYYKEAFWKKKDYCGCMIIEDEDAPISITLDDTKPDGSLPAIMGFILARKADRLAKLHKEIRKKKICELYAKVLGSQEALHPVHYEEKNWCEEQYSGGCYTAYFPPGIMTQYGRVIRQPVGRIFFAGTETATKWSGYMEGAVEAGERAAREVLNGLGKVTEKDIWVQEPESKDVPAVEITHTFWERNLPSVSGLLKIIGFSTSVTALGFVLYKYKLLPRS
Nature of the series: Inhibition of human recombinant MAO-A expressed in baculovirus-infected BTI-TN-5B1-4 cell microsomes assessed as decrease in H2O2 production using p-tyramine as substrate preincubated for 15 mins by Amplex Red reagent based fluorimetric method.

For series [2], the target named is T2, Amine oxidase [flavin-containing] B (Homo sapiens, UniProt P27338).
T2 sequence (P27338 whole entry): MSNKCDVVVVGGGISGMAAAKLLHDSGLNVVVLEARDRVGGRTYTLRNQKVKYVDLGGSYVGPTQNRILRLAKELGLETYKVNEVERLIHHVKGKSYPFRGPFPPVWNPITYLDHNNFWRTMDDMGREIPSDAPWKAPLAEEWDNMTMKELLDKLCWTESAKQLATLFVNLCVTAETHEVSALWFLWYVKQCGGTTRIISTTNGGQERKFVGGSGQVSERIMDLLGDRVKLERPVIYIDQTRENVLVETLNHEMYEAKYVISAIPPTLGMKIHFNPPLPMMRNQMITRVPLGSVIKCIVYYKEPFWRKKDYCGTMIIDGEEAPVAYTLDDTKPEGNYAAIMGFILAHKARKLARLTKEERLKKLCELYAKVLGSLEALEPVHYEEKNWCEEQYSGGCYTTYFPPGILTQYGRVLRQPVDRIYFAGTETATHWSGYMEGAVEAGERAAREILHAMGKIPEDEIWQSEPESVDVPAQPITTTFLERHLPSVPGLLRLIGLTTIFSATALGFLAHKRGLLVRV
Nature of the series: biochemical. In kind it is cell-based, BTI-TN-5B1-4.

For a further series, the system named is BTI-TN-5B1-4. As to the kind of experiment: Selectivity index, ratio of IC50 for human recombinant MAO-A expressed in baculovirus-infected BTI-TN-5B1-4 cell microsomes to IC50 for human recombinant MAO-B expressed in baculovirus-infected BTI-TN-5B1-4 cell microsomes.
The target in series [3] is T1, Amine oxidase [flavin-containing] A. As to the kind of experiment: Inhibition of human recombinant MAO-A expressed in baculovirus-infected BTI-TN-5B1-4 cell microsomes assessed as decrease in H2O2 production using p-tyramine as substrate at 100 uM preincubated for 15 mins by Amplex Red reagent based fluorimetric method. The conditions noted are these: bti-tn-5b1-4, 100 µM. In outline:
(§1)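 Microsomal enzyme in 0.05 M sodium phosphate, pH 7.4. The enzyme amount was adjusted so that controls oxidize 165 pmol p-tyramine/min. Drug and enzyme were preincubated for 15 min at 37 °C. Final 200 µM Amplex Red and 1 U/mL HRP were then added. Resorufin fluorescence (ex 545/em 590 nm) was read linearly over 15 min at 37 °C. Background without enzyme was subtracted, and drug interference was checked with Amplex Red alone.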

The target of series [4] is T2, Amine oxidase [flavin-containing] B. Nature of the series: Inhibition of human recombinant MAO-B expressed in baculovirus-infected BTI-TN-5B1-4 cell microsomes assessed as decrease in H2O2 production using p-tyramine as substrate at 1 mM preincubated for 15 mins by Amplex Red reagent based fluorimetric method. The settings on record: bti-tn-5b1-4, 1000 µM. The method in brief: as §1

This is an account of results in ChEMBL document CHEMBL3259538, “Identification of the stereochemical requirements in the 4-aryl-2-cycloalkylidenhydrazinylthiazole scaffold for the design of selective human monoamine oxidase B inhibitors” (Bioorg Med Chem, 2014).

pIC50: −log10 of the molar value.

As for `C[C@@H]1CC/C(=N\Nc2nc(-c3ccc(F)cc3F)cs2)C1`, the pIC50 in series [1] is 4.88; in series [2], 8.30. Moreover, the Ratio IC50 in the series with BTI-TN-5B1-4 worked out at 2580.
On to `C[C@@H]1CC/C(=N/Nc2nc(-c3ccc(F)cc3F)cs2)C1`, for which the pIC50 in series [1] was 4.86; in series [2], 8.54. The Ratio IC50 with BTI-TN-5B1-4 came out at 4740.
The matching figures for `C[C@@H]1CCC(=NNc2nc(-c3ccc(F)cc3F)cs2)C1`: 4.81, 8.27 and 2920.
The matching figures for `CC1CCC/C1=N\Nc1nc(-c2ccc([N+](=O)[O-])cc2)cs1` (mixture of isomers): 4.72, 8.08 and 2310.
For the molecule `CC1CC/C(=N\Nc2nc(-c3ccc([N+](=O)[O-])cc3)cs2)C1` (mixture of isomers), the pIC50 in series [2] was 6.43. In addition, the Ratio IC50 in the series on BTI-TN-5B1-4 is above 266. For the same molecule, the “inhibition (INH)” value in series [3] was “Not Active”.
`CC1CC/C(=N\Nc2nc(-c3ccc(C#N)cc3)cs2)C1` (mixture of isomers): the values for the pIC50 in series [1] and in series [2] were 4.96 and 6.64, respectively. For the same molecule, the Ratio IC50 with BTI-TN-5B1-4 amounted to 49.
On to `CC1CC/C(=N\Nc2nc(-c3ccc(F)cc3F)cs2)C1` (mixture of isomers), for which the pIC50 in series [1] was 4.77; in series [2], 8.03. The Ratio IC50 in the series with BTI-TN-5B1-4 stood at 1810.
`O=C1Nc2ccccc2C1=O` [ISATIN]: the “inhibition (INH)” value in series [3] is on record as “Not Active”.
With `O=C(NCCN1CCOCC1)c1ccc(Cl)cc1` [MOCLOBEMIDE], in series [4], the “inhibition (INH)” value is listed as “Not Active”.
